Key:
Paracentrotus lividus [1] = assay: Antimitotic activity against Paracentrotus lividus embryo assessed as cleavage alteration measured at 2.5 hrs post fertilization by light microscopy; type: functional
Outline: (§1)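 Sea urchin eggs were fertilized with diluted sperm and cultured at room temperature in filtered seawater with paddle agitation (60 rpm), at up to 2000 embryos/mL. The effective threshold concentration causing cleavage alteration, death before hatching or full mitotic arrest was scored in duplicate.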

Paracentrotus lividus [2] = assay: Antimitotic activity against Paracentrotus lividus embryo assessed as cleavage arrest measured at 5.5 hrs post fertilization by light microscopy; type: functional; outline: as §1
Paracentrotus lividus [3] = assay: Antimitotic activity against Paracentrotus lividus embryo assessed as embryo spinning after 15 mins to 20 hrs by light microscopy; type: functional
Outline: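 Free-swimming blastulae from the same culture were used just after hatching (8–10 h post-fertilization). They were kept in filtered seawater at room temperature and exposed to 2-fold decreasing concentrations. Spinning at the well bottom instead of forward swimming was monitored from 15 min to 20 h under light microscopy. The effective threshold concentration was recorded from duplicates.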

Paracentrotus lividus [4] = assay: Toxicity in Paracentrotus lividus embryo assessed as embryo death at 2 to 4 uM by light microscopy; type: organism-based; details: in vivo
Paracentrotus lividus [5] = assay: Toxicity in Paracentrotus lividus embryo assessed as embryo destruction at 2 to 4 uM by light microscopy; type: organism-based; details: in vivo

SMILES	EC (Paracentrotus lividus [1]) [µM]	EC (Paracentrotus lividus [2]) [µM]	EC (Paracentrotus lividus [3]) [µM]	Activity (Paracentrotus lividus [4])	Activity (Paracentrotus lividus [5])
COc1ccc(-c2noc(C(=O)O)c2-c2cc(OC)cc(OC)c2)cc1	20	>40	>40		
COc1ccc(/C(=C/c2cccs2)[N+](=O)[O-])cc1	0.2	2	2	Toxic	Toxic
COc1ccc(-c2noc(C(=O)O)c2-c2cc(OC)c(OC)c(OC)c2)cc1	0.2	2	>5		
CCOC(=O)C1O[N+]([O-])=C(c2ccc(OC)cc2)C1c1cc(OC)cc(OC)c1 (centres undefined)	>4	>4	>4		
COc1cc(-c2c(-c3ccccc3)noc2C(=O)O)c(OC)c2c1OCO2	>4	>4	>4		
COc1ccc(-c2nocc2-c2cnn(C)c2)cc1	>4	>4	>4		
COc1ccc(/C(=C/c2cnn(C)c2)[N+](=O)[O-])cc1	2	>4	>4		
CCOC(=O)C1O[N+]([O-])=C(c2ccccc2)C1c1cc(OC)c2c(c1OC)OCO2 (centres undefined)	>4	>4	>4		
COc1cc(-c2conc2-c2ccccc2)cc(OC)c1OC	4	>4	>4		
CCOC(=O)C1O[N+]([O-])=C(c2ccc(OC)cc2)C1c1ccc([N+](=O)[O-])cc1 (centres undefined)	>4	>4	>4		
COc1cc(-c2conc2-c2ccccc2)c(OC)c2c1OCO2	2	>4	>4		
CCOC(=O)C1O[N+]([O-])=C(c2ccc(OC)cc2)C1c1cccc(OC)c1 (centres undefined)	4	>4	>4		
COc1ccc(-c2nocc2-c2cccs2)cc1	0.5	>4	>4		
COc1ccc(-c2noc(C(=O)O)c2-c2cccc(OC)c2)cc1	>4	>4	>4		
COc1ccc(-c2nocc2-c2ccc([N+](=O)[O-])cc2)cc1	>4	>4	>4		
COc1ccc(-c2noc(C(=O)O)c2-c2ccc(Cl)cc2)cc1	>4	>4	>4		
COc1ccc(/C=C(/c2ccccc2)[N+](=O)[O-])cc1	2	4	4		
CCOC(=O)C1O[N+]([O-])=C(c2ccc(OC)cc2)C1c1ccc(Cl)cc1 (centres undefined)	>4	>4	>4		
COc1ccc(/C=C\c2cc(OC)c(OC)c(OC)c2)cc1O [COMBRETASTATIN A4]	0.002	0.01	0.05		
COc1ccc(-c2nocc2-c2cc(OC)cc(OC)c2)cc1	0.2	2	>10		
COc1ccc(-c2nocc2-c2ccc(Cl)cc2)cc1	>4	>4	>4		
COc1ccc(-c2conc2-c2ccccc2)cc1	0.005	0.05	0.1		
COc1ccc(-c2nocc2-c2cccc(OC)c2)cc1	0.52	4	>10		
COc1ccc(/C(=C/c2cc(OC)c(OC)c(OC)c2)[N+](=O)[O-])cc1	1	4	>4	Toxic	Toxic
CCOC(=O)C1O[N+]([O-])=C(c2ccc(OC)cc2)C1c1cc(OC)c(OC)c(OC)c1 (centres undefined)	>4	>4	>4		
COc1cc(/C=C(/c2ccccc2)[N+](=O)[O-])c(OC)c2c1OCO2	2	4	1	Toxic	Toxic
